Measured values: ChEMBL document CHEMBL1932943, “Montmorillonite K-10 mediated green synthesis of cyano pyridines: Their evaluation as potential inhibitors of PDE4” (Eur J Med Chem, 2012)

Biological target: 3',5'-cyclic-AMP phosphodiesterase 4B (Homo sapiens) (UniProt Q07343)
Experiment: Inhibition of recombinant His-tagged PDE4B using cAMP as substrate at 30 uM preincubated for 15 mins before substrate addition measured after 1 hr by luminescence assay
Summary of the method: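 PDE4B cDNA expressed as His-tagged protein in baculovirus-infected Sf9 cells, Ni-NTA purified. 10 ng enzyme preincubated 15 min with compound or DMSO vehicle, then 1 h with 5 µM cAMP, using a PDElight HTS cAMP phosphodiesterase kit. Reaction stopped, detection reagent added for 10 min in the dark, luminescence read. % inhibition = (RLU vehicle − RLU inhibitor)/RLU vehicle × 100.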

Chain of 3',5'-cyclic-AMP phosphodiesterase 4B (Homo sapiens) (Q07343 whole entry): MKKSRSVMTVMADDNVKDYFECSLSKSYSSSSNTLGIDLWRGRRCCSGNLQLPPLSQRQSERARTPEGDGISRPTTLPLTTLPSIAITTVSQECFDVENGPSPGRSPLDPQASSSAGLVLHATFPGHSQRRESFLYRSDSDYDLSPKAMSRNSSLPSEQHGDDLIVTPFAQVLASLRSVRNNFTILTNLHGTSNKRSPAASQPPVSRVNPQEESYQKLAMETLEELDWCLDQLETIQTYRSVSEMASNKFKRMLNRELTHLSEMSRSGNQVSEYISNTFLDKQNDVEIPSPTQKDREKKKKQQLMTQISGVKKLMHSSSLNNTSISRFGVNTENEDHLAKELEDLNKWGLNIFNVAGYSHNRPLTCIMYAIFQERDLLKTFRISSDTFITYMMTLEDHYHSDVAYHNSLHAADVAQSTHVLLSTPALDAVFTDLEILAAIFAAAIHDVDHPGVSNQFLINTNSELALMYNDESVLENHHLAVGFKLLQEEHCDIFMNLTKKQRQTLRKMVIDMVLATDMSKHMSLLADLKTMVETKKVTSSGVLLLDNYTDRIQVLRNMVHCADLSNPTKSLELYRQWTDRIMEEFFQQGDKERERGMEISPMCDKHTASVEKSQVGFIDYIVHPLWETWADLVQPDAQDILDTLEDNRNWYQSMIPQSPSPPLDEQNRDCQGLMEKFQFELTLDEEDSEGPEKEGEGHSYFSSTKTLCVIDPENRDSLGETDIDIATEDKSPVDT

inhibition	SMILES
21.5%	COC(=O)c1c(C)nc(OC)c(C#N)c1-c1ccc(F)cc1F
43.2%	COC(=O)c1c(C)nc(OC)c(C#N)c1-c1ccc(F)cc1
22.4%	COC(=O)c1c(C)nc(OC)c(C#N)c1-c1c(F)cc(Br)cc1F
44.8%	COC(=O)c1c(C)nc(OC)c(C#N)c1-c1ccc(Br)cc1

More lines, now with the values behind:

SMILES	inhibition
CCOC(=O)c1c(C)nc(OCC)c(C#N)c1-c1ccc(Br)cc1	43.7%
COC(=O)c1c(C)nc(OC)c(C#N)c1-c1ccc(C(F)(F)F)cc1	23.5%
CCOC(=O)c1c(C)nc(OCC)c(C#N)c1-c1ccc(OC)cc1	65.9%
CCOC(=O)c1c(C)nc(OCC)c(C#N)c1-c1ccc(F)cc1F	20.4%
COC(=O)c1c(C)nc(OC)c(C#N)c1-c1ccc(OC)cc1	64.1%
COC(=O)c1c(C)nc(OC)c(C#N)c1-c1ccccc1	38.4%
CCOC(=O)c1c(C)nc(OCC)c(C#N)c1-c1ccc(F)cc1	42.3%
